pIC50: −log10 of the molar value. Activity calls are given as the source filed them. The calls are words filed in the database; no cut-off is given here.
How the values were obtained:
[1] = system: Plasmodium falciparum; test: Antimalarial activity against synchronized ring stage Plasmodium falciparum 3D7 transfected with nano-luciferase assessed as parasite growth inhibition at 200 uM after 72 hrs by Nano-Glo luciferase assay; format: functional, organism-based
[2] = system: Vero; test: Cytotoxicity against African green monkey Vero cells after 72 hrs by MTT assay; format: cell-based; conditions: Chlorocebus sabaeus
How it was run: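 Vero cells in DMEM with 10% FBS and penicillin/streptomycin, 37 °C, 5% CO₂, seeded at 3000 cells/well. Compounds came from 27 or 25 mM DMSO stocks diluted in medium, with matching DMSO controls. After 72 h, cells got 0.5 mg/mL MTT for 4 h at 37 °C; formazan was dissolved in DMSO and absorbance read at 562 nm.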

[3] = system: Plasmodium falciparum; test: Antimalarial activity against synchronized ring stage Plasmodium falciparum 3D7 transfected with nano-luciferase assessed as parasite growth inhibition after 72 hrs by Nano-Glo luciferase assay; format: functional, organism-based; conditions: 3D7, 72 h
How it was run: (§1)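 Assays started at 1% ring stage and 2% hematocrit, with serial RPMI dilutions from 20 mM ethanol stocks. Cultures were lysed with an equal volume of 0.02% saponin buffer containing Nano-Glo substrate, and luminescence was read for 30 s. IC50 was fitted by variable-slope nonlinear regression; 3 experiments ×3 technical replicates.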

[4] = Selectivity index, ratio of IC50 for African green monkey Vero cells to IC50 for synchronized ring stage Plasmodium falciparum 3D7 transfected with nano-luciferase; format: toxicity; conditions: read-out: Ratio IC50
[5] = system: Plasmodium falciparum; test: Antimalarial activity against synchronized ring stage Plasmodium falciparum 3D7 assessed as parasite growth inhibition measured after 24 to 96 hrs; format: functional, organism-based; conditions: in the assay text read “24 to 72 hrs” for “24 to 96 hrs”
How it was run: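 Sorbitol-synchronized 3D7 rings grown in RPMI-1640 with 0.5% Albumax I under 5% CO₂/5% O₂/90% N₂. Started at 1% ring stage, 2% hematocrit, with serial dilutions in RPMI from 20 mM ethanol stocks, plus ethanol solvent controls. Followed up to 72 h. Growth was read by SYBR Green I lysis-buffer staining (485/520 nm) and confirmed by Giemsa smears. IC50 came from variable-slope nonlinear regression; 3 experiments ×3 technical replicates.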

[6] = system: Plasmodium falciparum; test: Antimalarial activity against synchronized ring stage Plasmodium falciparum 3D7 transfected with nano-luciferase assessed as parasite growth inhibition after 48 hrs by Nano-Glo luciferase assay; format: functional, organism-based; conditions: 3D7, 48 h
How it was run: as §1, with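 “nLuc-exporting transfected 3D7 rings were sorbitol-synchronized and cultured in RPMI-1640/0.5% Albumax I under 5% CO₂/5% O₂/90% N₂. Assays” for “Assays”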

[7] = system: Erythrocyte; test: Hemolytic activity in erythrocytes (unknown origin) at 200 uM; format: ADME, cell-based
[8] = system: Erythrocyte; test: Hemolytic activity in erythrocytes (unknown origin) at 100 uM; format: ADME, cell-based

| Compound | Activity [1] | pIC50 [3] | further results |
| --- | --- | --- | --- |
| O=C(O)c1ccccc1SCc1cn(C/C=C/c2ccccc2)nn1 | Active | 4.18 | pIC50 [2]: < 3.70; selectivity ratio [4]: > 3.06 |
| CC(C)=CCSc1ccccc1C(=O)O | Active | < 3.70 |  |
| CCCCCCCCCCCCCn1cc(CSc2ccccc2C(=O)O)nn1 | Active | 4.70 | pIC50 [2]: 4.23; selectivity ratio [4]: 2.99 |
| CC(C)=CCC/C(C)=C/CC/C(C)=C/CSc1ccccc1C(=O)O [SALIRASIB] | Active | 4.69 | pIC50 [5]: 4.85; pIC50 [2]: 3.68; selectivity ratio [4]: 10.3 |
| O=C(O)c1ccccc1SCc1cn(C2CCCCC2)nn1 | Active | < 3.70 |  |
| O=C(O)c1ccccc1SCc1cn(Cc2ccccc2)nn1 | Active | < 3.70 |  |
| O=C(O)c1ccccc1SCc1cn(CCc2ccccc2)nn1 | Active | < 3.70 |  |
| O=C(O)c1ccccc1SC/C=C/c1ccccc1 | Active | < 3.70 |  |
| CCOC(=O)Cn1cc(CSc2ccccc2C(=O)O)nn1 | Active | < 3.70 |  |
| CC(C)=CCC/C(C)=C/CSc1ccccc1C(=O)O | Active | < 3.70 |  |
| O=C(O)c1ccccc1SCc1cn(Cc2ccc3ccccc3c2)nn1 | Active | 4.69 | pIC50 [2]: 3.84; selectivity ratio [4]: 6.95 |
| C[C@H]1[C@H](OC(=O)CCC(=O)O)O[C@@H]2O[C@@]3(C)CC[C@H]4[C@H](C)CC[C@@H]1[C@@]24OO3 [ARTESUNATE] |  |  | pIC50 [6]: 8.76 to 8.79 |
| CCCCCCCCCCCCCCCCn1cc(CSc2ccccc2C(=O)O)nn1 | Active | 4.84 | Activity [7]: Toxic; pIC50 [2]: 4.57; selectivity ratio [4]: 1.86; Activity [8]: Non-Toxic |
| CC(C)=CCC/C(C)=C/CC/C(C)=C/Cn1cc(CSc2ccccc2C(=O)O)nn1 | Active | 4.59 | pIC50 [2]: < 3.70; selectivity ratio [4]: > 7.7 |
| C/C(=C\Cn1cc(CSc2ccccc2C(=O)O)nn1)CCCC(C)CCCC(C)CCCC(C)C (centres undefined) | Active | 5.01 | Activity [7]: Toxic; pIC50 [2]: 4.47; selectivity ratio [4]: 3.67; Activity [8]: Non-Toxic |
| CC(C)=CCn1cc(CSc2ccccc2C(=O)O)nn1 | Active | < 3.70 |  |
| CCOC(=O)CCSc1ccccc1C(=O)O | Active | < 3.70 |  |
| CCCCCCCCCCn1cc(CSc2ccccc2C(=O)O)nn1 | Active | < 3.70 |  |
| O=C(O)c1ccccc1SCc1cn(CCCc2ccccc2)nn1 | Active | < 3.70 |  |
| CC(C)=CCC/C(C)=C/Cn1cc(CSc2ccccc2C(=O)O)nn1 | Active | < 3.70 |  |
| CCCCCCCCCCSc1ccccc1C(=O)O | Active | < 3.70 |  |
| CCOC(=O)CCn1cc(CSc2ccccc2C(=O)O)nn1 | Active | < 3.70 |  |
| CCCCCCCCSc1ccccc1C(=O)O | Active | < 3.70 |  |
| C/C(=C\CSc1ccccc1C(=O)O)CCCC(C)CCCC(C)CCCC(C)C (centres undefined) | Active | 4.87 | pIC50 [2]: 4.28; selectivity ratio [4]: 3.87 |
| CCCCCCCCn1cc(CSc2ccccc2C(=O)O)nn1 | Active | < 3.70 |  |
| C#CCSc1ccccc1C(=O)O | Active | < 3.70 |  |
| O=C(O)c1ccccc1SC1CCCCC1 | Active | < 3.70 |  |
